This is an account of results in ChEMBL document CHEMBL2146396, “Design, synthesis and evaluation of novel metalloproteinase inhibitors based on L-tyrosine scaffold” (Bioorg Med Chem, 2012).

The target of assay [1] is 72 kDa type IV collagenase (Homo sapiens, UniProt P08253). Description: Inhibition of MMP2 using BML-P125-9090 as substrate after 30 mins by microplate reader analysis. In outline: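 Colorimetric kit assay. Enzyme and inhibitor were preincubated 30 min at 37 °C in assay buffer equilibrated to 37 °C. Substrate was then added to start the reaction. A412 was read continuously at 1 min intervals for 10 min. IC50 was derived from the readings.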

Assay [2] addresses T1, Histone deacetylase 8 (Homo sapiens, UniProt Q9BY41).
T1 sequence (Q9BY41 whole entry): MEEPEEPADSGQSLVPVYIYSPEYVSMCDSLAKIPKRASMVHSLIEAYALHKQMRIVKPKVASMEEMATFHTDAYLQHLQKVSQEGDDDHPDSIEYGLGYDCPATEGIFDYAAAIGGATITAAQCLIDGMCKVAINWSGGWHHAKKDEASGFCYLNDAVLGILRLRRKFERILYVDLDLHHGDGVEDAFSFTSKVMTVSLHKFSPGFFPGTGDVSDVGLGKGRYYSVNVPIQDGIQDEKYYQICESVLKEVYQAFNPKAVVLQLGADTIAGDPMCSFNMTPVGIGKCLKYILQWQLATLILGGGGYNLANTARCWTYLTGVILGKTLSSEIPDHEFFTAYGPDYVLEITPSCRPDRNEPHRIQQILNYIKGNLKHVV
Description: Inhibition of HDAC8 after 45 mins by microplate fluorometric analysis.

Chain of 72 kDa type IV collagenase (P08253 whole entry): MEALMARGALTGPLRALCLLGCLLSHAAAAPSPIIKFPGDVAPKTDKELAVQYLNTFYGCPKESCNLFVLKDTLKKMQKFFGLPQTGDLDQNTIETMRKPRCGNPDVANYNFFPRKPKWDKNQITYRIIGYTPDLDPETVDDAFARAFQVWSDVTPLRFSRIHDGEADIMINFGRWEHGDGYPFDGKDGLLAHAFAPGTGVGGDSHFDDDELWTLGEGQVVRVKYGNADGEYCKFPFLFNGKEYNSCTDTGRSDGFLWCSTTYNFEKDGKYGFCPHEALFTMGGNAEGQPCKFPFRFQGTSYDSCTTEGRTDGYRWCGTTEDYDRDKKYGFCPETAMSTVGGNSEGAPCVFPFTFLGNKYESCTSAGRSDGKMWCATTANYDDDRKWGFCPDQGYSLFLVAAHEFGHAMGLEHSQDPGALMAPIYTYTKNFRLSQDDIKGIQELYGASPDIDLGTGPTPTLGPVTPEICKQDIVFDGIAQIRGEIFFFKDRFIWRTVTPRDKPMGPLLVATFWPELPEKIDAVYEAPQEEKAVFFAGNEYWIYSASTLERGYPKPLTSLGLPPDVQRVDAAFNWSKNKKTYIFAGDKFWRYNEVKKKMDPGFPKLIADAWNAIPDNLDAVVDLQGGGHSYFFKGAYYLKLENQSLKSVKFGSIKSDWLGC

As for `COC(=O)[C@H](Cc1ccc(OCc2ccccc2)cc1)NC(=O)c1ccccc1`, the half-maximal inhibitory concentration (IC50) – broadly, the midpoint of a concentration-inhibition curve – in assay [1] is 67500 nM; in assay [2], more than 1000 µM.

Turning to `COC(=O)[C@H](Cc1ccc(OCc2ccccc2)cc1)NC(=O)c1ccc(C)cc1`, the IC50 was 83700 nM in assay [1] and more than 1000 µM in assay [2]. As for `COC(=O)[C@H](Cc1ccc(OCc2ccccc2)cc1)NC(C)=O`, the concentration for half-maximal inhibition (IC50) in assay [1] was determined as 27600 nM; in assay [2] it was 872 µM. For `COC(=O)[C@H](Cc1ccc(OCc2ccccc2)cc1)NS(C)(=O)=O`, the concentration for half-maximal inhibition (IC50) in assay [1] came to 17800 nM; in assay [2] it was 754 µM.

Regarding `COC(=O)[C@H](Cc1ccc(OCc2ccccc2)cc1)NS(=O)(=O)c1ccc(C)cc1`, the concentration for half-maximal inhibition (IC50) in assay [1] was 10700 nM; in assay [2], more than 1000 µM. For the compound `COC(=O)[C@H](Cc1ccc(OCCc2ccccc2)cc1)NC(=O)c1ccccc1`, the IC50 in assay [1] was 74600 nM; in assay [2], more than 1000 µM.

Turning to `COC(=O)[C@H](Cc1ccc(OCCc2ccccc2)cc1)NC(=O)c1ccc(C)cc1`, the IC50 was 85500 nM in assay [1] and more than 1000 µM in assay [2]. With `COC(=O)[C@H](Cc1ccc(OCCc2ccccc2)cc1)NC(C)=O`, the IC50 is 12500 nM in assay [1] and 825 µM in assay [2]. For `COC(=O)[C@H](Cc1ccc(OCCc2ccccc2)cc1)NS(C)(=O)=O`, the 50% inhibitory concentration (IC50) is 2400 nM in assay [1] and more than 1000 µM in assay [2].

Take `COC(=O)[C@H](Cc1ccc(OCCc2ccccc2)cc1)NS(=O)(=O)c1ccc(C)cc1`: the values for the concentration for half-maximal inhibition (IC50) in assay [1] and in assay [2] were 6300 nM and 962 µM, respectively. Take `O=C(N[C@@H](Cc1ccc(OCc2ccccc2)cc1)C(=O)O)c1ccccc1`: the concentration for half-maximal inhibition (IC50) in assay [1] is 9800 nM; in assay [2], 111 µM. With `Cc1ccc(C(=O)N[C@@H](Cc2ccc(OCc3ccccc3)cc2)C(=O)O)cc1`, the IC50 in assay [1] was 8100 nM; in assay [2], more than 1000 µM. In the case of `CC(=O)N[C@@H](Cc1ccc(OCc2ccccc2)cc1)C(=O)O`, the IC50 in assay [1] is 3000 nM; in assay [2], 36.9 µM. For `CS(=O)(=O)N[C@@H](Cc1ccc(OCc2ccccc2)cc1)C(=O)O` the same measures were 1400 nM and 47.2 µM.

For `Cc1ccc(S(=O)(=O)N[C@@H](Cc2ccc(OCc3ccccc3)cc2)C(=O)O)cc1`, the IC50 came out at 2500 nM in assay [1] and 505 µM in assay [2]. As for `O=C(N[C@@H](Cc1ccc(OCCc2ccccc2)cc1)C(=O)O)c1ccccc1`, the concentration for half-maximal inhibition (IC50) in assay [1] was determined as 7600 nM; in assay [2], 253 µM.

For the compound `Cc1ccc(C(=O)N[C@@H](Cc2ccc(OCCc3ccccc3)cc2)C(=O)O)cc1`, the IC50 in assay [1] turned out to be 4500 nM; in assay [2] it was 386 µM. For `CC(=O)N[C@@H](Cc1ccc(OCCc2ccccc2)cc1)C(=O)O`, the IC50 in assay [1] is 750 nM; in assay [2], 121 µM. With `CS(=O)(=O)N[C@@H](Cc1ccc(OCCc2ccccc2)cc1)C(=O)O`, the IC50 was 120 nM in assay [1] and 102 µM in assay [2]. For `Cc1ccc(S(=O)(=O)N[C@@H](Cc2ccc(OCCc3ccccc3)cc2)C(=O)O)cc1` the same measures were 270 nM and more than 1000 µM. The corresponding values for `O=C(N[C@@H](Cc1ccc(OCc2ccccc2)cc1)C(=O)NO)c1ccccc1` are 1700 nM and 9.3 µM. As for `Cc1ccc(C(=O)N[C@@H](Cc2ccc(OCc3ccccc3)cc2)C(=O)NO)cc1`, the half-inhibitory concentration (IC50) came out at 460 nM in assay [1] and 30.7 µM in assay [2]. With `CC(=O)N[C@@H](Cc1ccc(OCc2ccccc2)cc1)C(=O)NO`, the IC50 is 37 nM in assay [1] and 5.8 µM in assay [2]. Turning to `CS(=O)(=O)N[C@@H](Cc1ccc(OCc2ccccc2)cc1)C(=O)NO`, the IC50 came out at 67 nM in assay [1] and 3.6 µM in assay [2]. Consider `Cc1ccc(S(=O)(=O)N[C@@H](Cc2ccc(OCc3ccccc3)cc2)C(=O)NO)cc1`, for which the IC50 in assay [1] came out at 25 nM; in assay [2], 42.4 µM.

With `O=C(N[C@@H](Cc1ccc(OCCc2ccccc2)cc1)C(=O)NO)c1ccccc1`, the half-maximal inhibitory concentration (IC50) in assay [1] is 900 nM; in assay [2] it was 27.8 µM. With `Cc1ccc(C(=O)N[C@@H](Cc2ccc(OCCc3ccccc3)cc2)C(=O)NO)cc1`, the IC50 in assay [1] was 3900 nM; in assay [2], 52.5 µM. As to `CC(=O)N[C@@H](Cc1ccc(OCCc2ccccc2)cc1)C(=O)NO`, the IC50 in assay [1] was found to be 13 nM; in assay [2], 14.4 µM. For `CS(=O)(=O)N[C@@H](Cc1ccc(OCCc2ccccc2)cc1)C(=O)NO`, the half-maximal inhibitory concentration (IC50) in assay [1] turned out to be 29 nM; in assay [2], 9.5 µM. In the case of `Cc1ccc(S(=O)(=O)N[C@@H](Cc2ccc(OCCc3ccccc3)cc2)C(=O)NO)cc1`, the values for the IC50 in assay [1] and in assay [2] were 17 nM and 82.5 µM, respectively. Turning to `COc1ccc(S(=O)(=O)N(CC(=O)NO)CC(C)C)cc1`, the IC50 in assay [1] was determined as 14 nM.
